# From ChEMBL document CHEMBL5705892, “MK-2206, an allosteric Akt inhibitor, enhances antitumor efficacy by standard chemotherapeutic agents or molecular targeted drugs in vitro and in vivo” (Mol Cancer Ther, 2010)
# Active and inactive are the calls of the source. The rule behind the calls is not given here.
# Experiments:
# Calu-6 = test: Antiproliferative activity against human Calu-6 cells assessed as reduction in cell proliferation measured after 72 hrs by celltiter-glo assay; assay type: functional, cell-based; conditions: Calu-6, 72 h
# How it was run: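 Cells in RPMI 1640 with 10% heat-inactivated FBS at 37°C and 5% CO₂ were seeded at 2 to 3 × 10³ per well. […] Growth was read as cellular ATP by CellTiter-Glo.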
# NCI-H460 = test: Synergistic antiproliferative activity against human NCI-H460 cells assessed as combination index at ED50 measured after 72 hrs in presence of erlotinib by celltiter-glo assay; assay type: functional
# [1] = biological target: RAC-alpha serine/threonine-protein kinase (Homo sapiens) (UniProt P31749); test: Inhibition of AKT in human A-431 cells assessed as reduction in AKT phosphorylation at S473 residue at 5 umol/L measured after 5 hrs by Western blot analysis; assay type: cell-based; conditions: dose 5.0 µmol/L
# How it was run: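 Cells were lysed in Tris-HCl pH 7.5, 150 mM NaCl, 1% Triton X-100 with protease and phosphatase inhibitors. Lysates were run on SDS-PAGE, transferred to nitrocellulose and probed with phospho-specific antibodies.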
# SK-OV-3 = test: Synergistic antiproliferative activity against human SK-OV-3 cells assessed as combination index at ED50 treated 24 hrs prior to lapatinib and measured after 72 hrs by celltiter-glo assay; assay type: functional; conditions: time 96 hrs
# HCC70 [2] = test: Synergistic antiproliferative activity against human HCC70 cells assessed as combination index at ED50 measured after 96 hrs in presence of lapatinib by celltiter-glo assay; assay type: functional
# MDA-MB-468 = test: Synergistic antiproliferative activity against human MDA-MB-468 cells assessed as combination index at ED50 measured after 96 hrs in presence of lapatinib by celltiter-glo assay; assay type: functional
# SK-BR-3 = test: Synergistic antiproliferative activity against human SK-BR-3 cells assessed as combination index at ED50 measured after 96 hrs in presence of lapatinib by celltiter-glo assay; assay type: functional
# HCC70 [3] = test: Synergistic antiproliferative activity against human HCC70 cells assessed as combination index at ED75 measured after 96 hrs in presence of lapatinib by celltiter-glo assay; assay type: functional
# HCC1954 = test: Synergistic antiproliferative activity against human HCC1954 cells assessed as combination index at ED75 measured after 96 hrs in presence of lapatinib by celltiter-glo assay; assay type: functional
# [4] = biological target: RAC-alpha serine/threonine-protein kinase (Homo sapiens) (UniProt P31749); test: Inhibition of AKT in human HCC70 cells assessed as reduction in S6 phosphorylation at S240/S244 residues at 1 umol/L measured after 3 to 24 hrs in presence of lapatinib by Western blot analysis; assay type: cell-based; conditions: dose 1.0 µmol/L, time 3-24 hrs
# How it was run: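 HCC70 cells at ~70% confluence were exposed to 10 µmol/L lapatinib, 1 µmol/L MK-2206, or both, for 0, 3, 6, 12 or 24 h. Lysates were prepared in Triton X-100/Tris buffer (pH 7.5) with protease and phosphatase inhibitors. Immunoblots after SDS-PAGE and nitrocellulose transfer were probed for pAkt and pS6.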
# HCC70 [5] = test: Antitumor activity against human HCC70 cells xenografted in CB17/icr SCID mouse assessed as reduction in tumor volume at 120 mg/kg, po administered 3 times per week for 3 weeks and measured twice a week during compound dosing by caliper method; assay type: functional, organism-based
# How it was run: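 Female C.B-17/ICR-scid mice were given s.c. HCC70 cells in 50% Matrigel/50% PBS in the left flank. They were randomized at a mean tumor size of 0.2 cm³, n = 5 per group. Lapatinib (distilled water) was given at 100 mg/kg po, 5 d/wk for 3 wk. MK-2206 (30% Captisol) was given at 120 mg/kg po, 3×/wk, 2 h after lapatinib. Calipers twice weekly; volume = […] × 0.5.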
# [6] = Toxicity in human HCC70 cells xenografted CB17/icr SCID mouse at 120 mg/kg, po administered 3 times per week for 3 weeks starting 2 hrs post-lapatinib treatment and measured during compound dosing; assay type: organism-based; conditions: in vivo, 504 h
# How it was run: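 HCC70 cells in 50% Matrigel/PBS injected s.c. into flank of female C.B-17/ICR-scid mice; dosing began after 3 wk, groups randomized at mean tumour 0.2 cm³ (n = 5). Lapatinib 100 mg/kg p.o. in distilled water, 5 d/wk for 3 wk; MK-2206 in 30% Captisol p.o. 3×/wk for 3 wk, given 2 h after lapatinib. Body weight and physical signs monitored throughout.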
# [7] = Toxicity in human SK-OV-3 cells xenografted CB17/icr SCID mouse at 60 to 120 mg/kg, po administered 3 times per week for 2 weeks starting 2 hrs post lapatinib treatment and measured during compound dosing; assay type: organism-based; conditions: in vivo, 336 h, dose 60-120 mg/kg
# How it was run: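 SK-OV-3 cells in 50% Matrigel/PBS injected s.c. into flank of female C.B-17/ICR-scid mice; dosing began after 3 wk, randomized at mean tumour 0.13 cm³ (n = 5). Lapatinib 100 mg/kg p.o. in distilled water 5 d/wk for 2 wk; MK-2206 in 30% Captisol p.o. days 0, 2, 4, 7, 9, 11. Body weight and physical signs monitored.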
# MCF7 = test: Synergistic antiproliferative activity against human MCF7 cells assessed as combination index at ED75 measured after 72 hrs in presence of docetaxel by celltiter-glo assay; assay type: functional
# How it was run: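 Cells grown in RPMI 1640 with 10% heat-inactivated FBS at 37°C, 5% CO₂. Seeded at 2 to 3 × 10³ per well; drugs added 24 h later. […] Viability read as cellular ATP by CellTiter-Glo. CI calculated by Chou–Talalay from median-effect plots at ED50, ED75 and ED90.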
# A2780 [8] = test: Synergistic antiproliferative activity against human A2780 cells assessed as combination index at ED50 measured after 72 hrs in presence of doxorubicin by celltiter-glo assay; assay type: functional
# How it was run: (§1)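 Cells were seeded at 2–3 × 10³ per well in RPMI 1640 with 10% FBS. At 24 h, MK-2206 and the partner drug were added simultaneously at constant concentration ratios spanning each agent's IC₅₀, for 72 h. Growth was read as cellular ATP by CellTiter-Glo. CI was taken from median-effect plots of each agent alone and in combination (Chou–Talalay), at ED₅₀, ED₇₅ and ED₉₀.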
# A2780 [9] = test: Synergistic antiproliferative activity against human A2780 cells assessed as combination index at ED50 measured after 72 hrs in presence of 5-FU by celltiter-glo assay; assay type: functional; how it was run: as §1
# NCI-H441 = test: Synergistic antiproliferative activity against human NCI-H441 cells assessed as combination index at ED25 to ED90 measured after 72 hrs in presence of carboplatin by celltiter-glo assay; assay type: functional
# UMC-11 = test: Induction of apoptosis in human UMC-11 cells assessed as fold induction of capsase-3/7 activity measured after 24 to 48 hrs in presence of carboplatin by caspase-glo 3/7 assay; assay type: functional; conditions: time 24-48 hrs
# [10] = biological target: RAC-alpha serine/threonine-protein kinase (Homo sapiens) (UniProt P31749); test: Inhibition of AKT phosphorylation at S473 residue in human NCI-H1993 cells at 3 umol/L measured after 4 to 24 hrs in presence of carboplatin by MSD assay; conditions: time 4-24 hrs
# Chain of RAC-alpha serine/threonine-protein kinase (Homo sapiens) (P31749 whole entry): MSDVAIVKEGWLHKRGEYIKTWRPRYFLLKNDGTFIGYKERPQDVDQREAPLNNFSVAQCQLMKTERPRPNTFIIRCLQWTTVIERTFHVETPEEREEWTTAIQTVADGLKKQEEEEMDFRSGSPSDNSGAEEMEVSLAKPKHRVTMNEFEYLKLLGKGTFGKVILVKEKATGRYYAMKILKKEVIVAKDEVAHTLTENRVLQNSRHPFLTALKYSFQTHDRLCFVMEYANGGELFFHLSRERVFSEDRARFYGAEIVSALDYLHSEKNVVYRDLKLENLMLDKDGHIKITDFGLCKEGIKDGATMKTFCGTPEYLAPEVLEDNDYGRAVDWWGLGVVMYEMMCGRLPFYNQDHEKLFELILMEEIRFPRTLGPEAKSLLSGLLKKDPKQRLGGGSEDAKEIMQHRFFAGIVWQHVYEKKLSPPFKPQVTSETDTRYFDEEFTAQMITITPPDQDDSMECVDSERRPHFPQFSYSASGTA
compound,measurement,setting,value
Cl.NC1(c2ccc(-c3nc4ccn5c(=O)[nH]nc5c4cc3-c3ccccc3)cc2)CCC1,IC50,Calu-6,28.6 µM
same,CI50,NCI-H460,0.34
same,inhibition,[1],Active
same,CI50,SK-OV-3,0.18
same,CI50,HCC70 [2],0.18
same,CI50,MDA-MB-468,0.18
same,CI50,SK-BR-3,0.18
same,CI75,HCC70 [3],0.18
same,CI75,HCC1954,0.18
same,inhibition,[4],Active
same,Activity,HCC70 [5],Active
same,Activity,[6],Non-Toxic
same,Activity,[7],Non-Toxic
same,CI75,MCF7,0.5
same,CI50,A2780 [8],0.7
same,CI50,A2780 [9],0.68
same,CI,NCI-H441,0.46
same,fold change (FC),UMC-11,1.1
same,inhibition,[10],Active
